Experimental data published in ChEMBL document CHEMBL3525944, “Nonlinear pharmacokinetics of 5-methoxy-N,N-dimethyltryptamine in mice” (Drug Metab Dispos, 2011).

Key:
Mus musculus [1] = assay: Dose normalized AUC (0 to infinity) in wild-type FVB/N mouse at 2 mg/kg, iv by LC-MS/MS analysis; assay type: ADME, organism-based; set-up: dose 2 mg/kg, route intravenous; conditions: in vivo
Mus musculus [2] = assay: Dose normalized AUC (0 to infinity) in wild-type FVB/N mouse at 10 mg/kg, iv by LC-MS/MS analysis; assay type: ADME, organism-based; set-up: dose 10 mg/kg, route intravenous; conditions: in vivo
Mus musculus [3] = assay: Dose normalized AUC (0 to infinity) in wild-type FVB/N mouse at 20 mg/kg, iv by LC-MS/MS analysis; assay type: ADME, organism-based; set-up: dose 20 mg/kg, route intravenous; conditions: in vivo
[4] = Clearance in wild-type FVB/N mouse at 2 mg/kg, iv by LC-MS/MS analysis; assay type: ADME, organism-based; set-up: dose 2 mg/kg, route intravenous; conditions: in vivo
[5] = Clearance in wild-type FVB/N mouse at 10 mg/kg, iv by LC-MS/MS analysis; assay type: ADME, organism-based; set-up: dose 10 mg/kg, route intravenous; conditions: in vivo
[6] = Clearance in wild-type FVB/N mouse at 20 mg/kg, iv by LC-MS/MS analysis; assay type: ADME, organism-based; set-up: dose 20 mg/kg, route intravenous; conditions: in vivo
[7] = Volume of distribution at steady state in wild-type FVB/N mouse at 2 mg/kg, iv by LC-MS/MS analysis; assay type: ADME, organism-based; set-up: dose 2 mg/kg, route intravenous; conditions: in vivo, read-out: Vdss
Procedure, shortened: (§1)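 Male 8-week FVB/N wild-type or CYP2D6-humanized mice (25-30 g) given 5-MeO-DMT oxalate in saline i.v. at 5 µL/g body weight. Serum collected 0-180 min, N = 3 per time point, proteins precipitated with ice-cold acetonitrile containing internal standard, LC-MS/MS. Noncompartmental analysis of composite mean data; t1/2 = 0.693/terminal slope; Vss = CL×AUMC/AUC, CL = dose/AUC0→∞.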

[8] = Volume of distribution at steady state in wild-type FVB/N mouse at 10 mg/kg, iv by LC-MS/MS analysis; assay type: ADME, organism-based; set-up: dose 10 mg/kg, route intravenous; conditions: in vivo, read-out: Vdss; procedure, shortened: as §1
[9] = Volume of distribution at steady state in wild-type FVB/N mouse at 20 mg/kg, iv by LC-MS/MS analysis; assay type: ADME, organism-based; set-up: dose 20 mg/kg, route intravenous; conditions: in vivo, read-out: Vdss; procedure, shortened: as §1
[10] = Half life in wild-type FVB/N mouse at 2 mg/kg, iv by LC-MS/MS analysis; assay type: ADME, organism-based; set-up: dose 2 mg/kg, route intravenous; conditions: in vivo; procedure, shortened: as §1
[11] = Half life in wild-type FVB/N mouse at 10 mg/kg, iv by LC-MS/MS analysis; assay type: ADME, organism-based; set-up: dose 10 mg/kg, route intravenous; conditions: in vivo
[12] = Half life in wild-type FVB/N mouse at 20 mg/kg, iv by LC-MS/MS analysis; assay type: ADME, organism-based; set-up: dose 20 mg/kg, route intravenous; conditions: in vivo; procedure, shortened: as §1
Mus musculus [13] = assay: AUC (0 to infinity) in wild-type FVB/N mouse at 2 mg/kg, ip by LC-MS/MS analysis; assay type: ADME, organism-based, Plasma; set-up: time infinity, dose 2 mg/kg, route intraperitoneal; conditions: in vivo
Mus musculus [14] = assay: AUC (0 to infinity) in wild-type FVB/N mouse at 10 mg/kg, ip by LC-MS/MS analysis; assay type: ADME, organism-based, Plasma; set-up: time infinity, dose 10 mg/kg, route intraperitoneal; conditions: in vivo
Mus musculus [15] = assay: AUC (0 to infinity) in wild-type FVB/N mouse at 20 mg/kg, ip by LC-MS/MS analysis; assay type: ADME, organism-based, Plasma; set-up: time infinity, dose 20 mg/kg, route intraperitoneal; conditions: in vivo
Mus musculus [16] = assay: Dose normalized AUC (0 to infinity) in wild-type FVB/N mouse at 2 mg/kg, ip by LC-MS/MS analysis; assay type: ADME, organism-based; set-up: dose 2 mg/kg, route intraperitoneal; conditions: in vivo
[17] = Toxicity in mouse; assay type: organism-based; conditions: in vivo
Serum [18] = assay: Drug recovery in wild-type FVB/N mouse serum by LC-MS/MS analysis; assay type: ADME, cell-free
Serum [19] = assay: Drug recovery in CYP2D6-humanized transgenic FVB/N mouse serum by LC-MS/MS analysis; assay type: ADME, cell-free
Serum [20] = assay: Drug uptake in wild-type FVB/N mouse serum by LC-MS/MS analysis; assay type: ADME, cell-free; conditions: read-out: Drug uptake
Serum [21] = assay: Drug uptake in CYP2D6-humanized transgenic FVB/N mouse serum by LC-MS/MS analysis; assay type: ADME, cell-free; conditions: read-out: Drug uptake
Brain [22] = assay: Stability in wild-type FVB/N mouse brain at -80 degC; assay type: ADME
Procedure, shortened: (§2)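 Pilot test of 5-MeO-DMT in mouse brain homogenate (ice-cold saline) stored at -80°C over one year, quantified by LC-MS/MS after liquid-liquid extraction.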

Brain [23] = assay: Stability in CYP2D6-humanized transgenic FVB/N mouse brain at -80 degC; assay type: ADME; procedure, shortened: as §2
Mus musculus [24] = assay: AUC (0 to infinity) in wild-type FVB/N mouse at 2 mg/kg, iv by LC-MS/MS analysis; assay type: ADME, organism-based, Plasma; set-up: time infinity, dose 2 mg/kg, route intravenous; conditions: in vivo
Mus musculus [25] = assay: AUC (0 to infinity) in wild-type FVB/N mouse at 10 mg/kg, iv by LC-MS/MS analysis; assay type: ADME, organism-based, Plasma; set-up: dose 10 mg/kg, route intravenous, time infinity; conditions: in vivo
Mus musculus [26] = assay: Dose normalized AUC (0 to infinity) in wild-type FVB/N mouse at 10 mg/kg, ip by LC-MS/MS analysis; assay type: ADME, organism-based; set-up: dose 10 mg/kg, route intraperitoneal; conditions: in vivo
Mus musculus [27] = assay: Dose normalized AUC (0 to infinity) in wild-type FVB/N mouse at 20 mg/kg, ip by LC-MS/MS analysis; assay type: ADME, organism-based; set-up: dose 20 mg/kg, route intraperitoneal; conditions: in vivo
[28] = Tmax in wild-type FVB/N mouse at 2 mg/kg, ip by LC-MS/MS analysis; assay type: ADME, organism-based; set-up: dose 2 mg/kg, route intraperitoneal; conditions: in vivo
Procedure, shortened: (§3)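 Male 8-week FVB/N wild-type or CYP2D6-humanized mice given 5-MeO-DMT oxalate in saline i.p. at 10 µL/g body weight. Serum sampled 0-180 min, N = 4 per time point, processed by acetonitrile protein precipitation with internal standard, quantified by LC-MS/MS. Tmax taken as observed from composite mean serum concentration-time data.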

[29] = Tmax in wild-type FVB/N mouse at 10 mg/kg, ip by LC-MS/MS analysis; assay type: ADME, organism-based; set-up: dose 10 mg/kg, route intraperitoneal; conditions: in vivo; procedure, shortened: as §3
[30] = Tmax in wild-type FVB/N mouse at 20 mg/kg, ip by LC-MS/MS analysis; assay type: ADME, organism-based; set-up: dose 20 mg/kg, route intraperitoneal; conditions: in vivo; procedure, shortened: as §3
[31] = Cmax in wild-type FVB/N mouse at 2 mg/kg, ip by LC-MS/MS analysis; assay type: ADME, organism-based; set-up: dose 2 mg/kg, route intraperitoneal; conditions: in vivo
[32] = Cmax in wild-type FVB/N mouse at 10 mg/kg, ip by LC-MS/MS analysis; assay type: ADME, organism-based; set-up: dose 10 mg/kg, route intraperitoneal; conditions: in vivo
[33] = Cmax in wild-type FVB/N mouse at 20 mg/kg, ip by LC-MS/MS analysis; assay type: ADME, organism-based; set-up: dose 20 mg/kg, route intraperitoneal; conditions: in vivo
[34] = Bioavailability in wild-type FVB/N mouse at 2 mg/kg, ip by LC-MS/MS analysis; assay type: ADME, organism-based; conditions: in vivo
[35] = Bioavailability in wild-type FVB/N mouse at 10 mg/kg, ip by LC-MS/MS analysis; assay type: ADME, organism-based; conditions: in vivo

`COc1ccc2[nH]cc(CCN(C)C)c2c1.O=C(O)C(=O)O` gave an AUC/dose (Mus musculus [1]) of 5.19 kg·min/L, an AUC/dose (Mus musculus [2]) of 10.6 kg·min/L and an AUC/dose (Mus musculus [3]) of 10 kg·min/L. For the same compound, the clearance [4] was 190 mL/min/kg, the clearance [5] was 94 mL/min/kg and the clearance [6] was 100 mL/min/kg. It also gave a Vd [7] of 2.27 L/kg, a Vd [8] of 2.08 L/kg and a Vd [9] of 1.84 L/kg. For the same compound, the half-life [10] was 9.2 min, the half-life [11] was 12 min and the half-life [12] was 15 min. The AUC (Mus musculus [13]) was 24.9 µmol·min/L, the AUC (Mus musculus [14]) was 231 µmol·min/L and the AUC (Mus musculus [15]) was 654 µmol·min/L. For the same compound, the AUC/dose (Mus musculus [16]) was 2.71 kg·min/L, the LD50 [17] was 48 mg/kg and the Drug recovery (Serum [18]) was 62%. It also gave a Drug recovery (Serum [19]) of 62%, a concentration (Serum [20]) of 4.1 nM and a concentration (Serum [21]) of 4.1 nM. For the same compound, the Stability (Brain [22]) was > 1 yr, the Stability (Brain [23]) was > 1 yr and the AUC (Mus musculus [24]) was 47.6 µmol·min/L. For the same compound, the AUC (Mus musculus [25]) was 487 µmol·min/L, the AUC/dose (Mus musculus [26]) was 5.03 kg·min/L and the AUC/dose (Mus musculus [27]) was 7.13 kg·min/L. For the same compound, the Tmax [28] was 3 min, the Tmax [29] was 5 min and the Tmax [30] was 5 min. The Cmax [31] was 1310 nM, the Cmax [32] was 7 µM and the Cmax [33] was 15.8 µM. The bioavailability [34] was 52.2% and the bioavailability [35] was 47.3%.
